Results from ChEMBL document CHEMBL4257549, “Design, synthesis and biological evaluation of benzimidazole-rhodanine conjugates as potent topoisomerase II inhibitors” (Medchemcomm, 2018).
pIC50: −log10 of the molar value. Calls of active or inactive are those of the source. No cut-off for these calls is given here.

How the values were obtained:
Raji = assay: Cytotoxicity against human Raji cells after 48 hrs by MTT assay; assay type: functional, cell-based
Outline: (§1)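 Cells seeded at 5000 per well, left overnight, then exposed to compound at 0–50 μM for 48 h. MTT (20 μL of 2.5 mg mL−1) added for a further 4 h at 37 °C, formazan dissolved in DMSO, absorbance read at 570 nm. Quadruplicate wells, N > 2 determinations, mean IC50 taken as the concentration reducing cell number to 50%.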

Homo sapiens [1] = organism: Homo sapiens; assay: Inhibition of human topoisomerase 2-mediated pBR322 DNA relaxation at 20 uM after 30 mins by agarose gel electrophoresis
HL-60 = assay: Cytotoxicity against human HL60 cells after 48 hrs by MTT assay; assay type: functional, cell-based; conditions: HL-60, 48 h; outline: as §1
PC-3 = assay: Cytotoxicity against human PC3 cells after 48 hrs by MTT assay; assay type: functional, cell-based; conditions: PC-3, 48 h; outline: as §1
MDA-MB-231 = assay: Cytotoxicity against human MDA-MB-231 cells after 48 hrs by MTT assay; assay type: functional, cell-based; conditions: MDA-MB-231, 48 h; outline: as §1
HeLa = assay: Cytotoxicity against human HeLa cells after 48 hrs by MTT assay; assay type: functional, cell-based; outline: as §1
[2] = molecular target: T1, DNA topoisomerase 1 (Homo sapiens) (UniProt P11387); assay: Inhibition of topoisomerase 1 (unknown origin)-mediated pBR322 DNA relaxation at 50 uM after 30 mins by agarose gel electrophoresis
T1 sequence (whole entry): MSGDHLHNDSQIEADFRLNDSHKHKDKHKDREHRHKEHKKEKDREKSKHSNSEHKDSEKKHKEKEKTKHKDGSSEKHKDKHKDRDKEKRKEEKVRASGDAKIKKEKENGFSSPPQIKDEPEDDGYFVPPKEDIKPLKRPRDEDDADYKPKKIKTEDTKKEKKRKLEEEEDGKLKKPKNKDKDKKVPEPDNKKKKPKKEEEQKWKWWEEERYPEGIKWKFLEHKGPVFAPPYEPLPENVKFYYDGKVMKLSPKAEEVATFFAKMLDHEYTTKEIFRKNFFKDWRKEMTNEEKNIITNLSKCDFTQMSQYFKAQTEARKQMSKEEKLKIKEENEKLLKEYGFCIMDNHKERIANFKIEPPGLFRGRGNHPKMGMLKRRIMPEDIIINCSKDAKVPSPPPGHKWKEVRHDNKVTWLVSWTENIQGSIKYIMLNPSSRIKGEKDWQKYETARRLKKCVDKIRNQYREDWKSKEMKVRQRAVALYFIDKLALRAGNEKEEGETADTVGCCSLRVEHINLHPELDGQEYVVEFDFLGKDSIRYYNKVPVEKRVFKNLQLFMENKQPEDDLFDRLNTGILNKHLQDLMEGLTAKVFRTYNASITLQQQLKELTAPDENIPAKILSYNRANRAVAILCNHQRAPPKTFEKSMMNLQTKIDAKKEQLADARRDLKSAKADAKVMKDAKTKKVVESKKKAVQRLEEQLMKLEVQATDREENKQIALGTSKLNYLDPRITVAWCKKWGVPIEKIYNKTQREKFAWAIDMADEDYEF
Outline: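 Topo I relaxation of pBR322 with compound at 30 min, 37 °C, camptothecin positive control. Stopped with SDS/bromophenol blue/glycerol dye, run on 1% agarose in TAE for 1.5 h, Ged Red stained, UV visualized.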

A549 = assay: Cytotoxicity against human A549 cells after 48 hrs by MTT assay; assay type: functional, cell-based; conditions: A549, 48 h; outline: as §1
Homo sapiens [3] = organism: Homo sapiens; assay: Inhibition of human topoisomerase 2-mediated pBR322 DNA relaxation at 10 uM after 30 mins by agarose gel electrophoresis
Homo sapiens [4] = organism: Homo sapiens; assay: Inhibition of human topoisomerase 2-mediated pBR322 DNA relaxation at 50 uM after 30 mins by agarose gel electrophoresis
Outline: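 Relaxation of 200 ng supercoiled pBR322 by 1 U Topo II (TopoGEN) in 20 μL buffer: 50 mM Tris-HCl pH 8.0, 150 mM NaCl, 10 mM MgCl2, 2 mM ATP, 0.5 mM DTT, 30 μg/mL BSA. Incubated 30 min at 37 °C, stopped with sarcosyl/glycerol dye. Products run on 1% agarose in TAE (1.5 h, 75 V), Ged Red stained, UV imaged; etoposide positive control.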

| Compound | inhibition (Homo sapiens [1]) | inhibition [2] | inhibition (Homo sapiens [3]) | inhibition (Homo sapiens [4]) | pIC50 (Raji) | pIC50 (HL-60) | pIC50 (PC-3) | pIC50 (MDA-MB-231) | pIC50 (HeLa) | pIC50 (A549) |
| --- | --- | --- | --- | --- | --- | --- | --- | --- | --- | --- |
| COc1cc(Cn2c(/C=C3\SC(=S)N(CC(=O)O)C3=O)nc3ccccc32)cc(OC)c1 | Active |  | Active |  | 5.68 | 5.85 | 5.20 | 5.89 | 4.75 | 5.29 |
| Cc1ccc(Cn2c(/C=C3\SC(=S)N(CCC(=O)O)C3=O)nc3ccccc32)cc1 | inactive | inactive |  |  | 5.18 | 5.38 | 5.03 | 5.42 | 4.95 | 5.06 |
| O=C1NC(=S)S/C1=C\c1nc2ccccc2n1Cc1ccccc1F | Active | inactive |  |  | 4.59 | 5.07 | < 4.30 | 4.67 | 4.44 | < 4.30 |
| CC[C@@]1(O)C(=O)OCc2c1cc1n(c2=O)Cc2cc3ccccc3nc2-1 [CAMPTOTHECIN] |  |  |  |  | 5.49 | 6.38 | 4.74 | 4.78 | < 4.30 | 5.66 |
| Cc1ccc(Cn2c(/C=C3\SC(=S)N(CC(=O)O)C3=O)nc3ccc(Cl)cc32)cc1 | Active | inactive |  | Active | 5.55 | 5.55 | 5.82 | 5.40 | 4.96 | 5.00 |
| CCn1c(/C=C2\SC(=S)N(CC(=O)O)C2=O)nc2ccccc21 | inactive | inactive |  | Active | 5.25 | 5.67 | 5.49 | 5.73 | 5.45 | 5.03 |
| O=C(O)CN1C(=O)/C(=C/c2nc3ccccc3n2Cc2ccc(Br)cc2)SC1=S | Active | inactive |  |  | 5.92 | 6.06 | 5.07 | 5.06 | 4.89 | 5.04 |
| O=C(O)CN1C(=O)/C(=C/c2nc3cc(F)ccc3n2Cc2ccccc2F)SC1=S | inactive | inactive |  | Active | 4.69 | < 4.30 | < 4.30 | 4.65 | < 4.30 | 4.49 |
| Cc1ccc(C(=O)Cn2c(/C=C3\SC(=S)N(CC(=O)O)C3=O)nc3ccccc32)cc1 | Active | inactive |  |  | 4.91 | 4.80 | 5.06 | 4.77 | 4.56 | 5.02 |
| O=C(O)CN1C(=O)/C(=C/c2nc3ccccc3n2Cc2ccc(F)cc2F)SC1=S | inactive | inactive |  | Active | 5.05 | 5.19 | 4.66 | 4.94 | 4.58 | 4.89 |
| COc1ccc(C(=O)Cn2c(/C=C3\SC(=S)N(CC(=O)O)C3=O)nc3ccccc32)cc1 | inactive | inactive |  |  | 5.20 | 5.26 | 5.06 | 4.89 | 4.57 | 5.29 |
| O=C(O)CN1C(=O)/C(=C/c2nc3ccccc3n2Cc2ccc(C(F)(F)F)cc2)SC1=S | Active | inactive |  |  | 4.73 | 5.45 | 4.64 | 4.90 | 4.67 | 4.60 |
| O=C(O)CN1C(=O)/C(=C/c2nc3ccccc3n2Cc2ccc([N+](=O)[O-])cc2)SC1=S | inactive | inactive |  |  | 5.60 | 5.27 | 5.08 | 5.11 | 4.73 | 4.94 |
| N#Cc1ccc(Cn2c(/C=C3\SC(=S)N(CC(=O)O)C3=O)nc3ccccc32)cc1 | inactive | inactive |  |  | 5.01 | 5.12 | 4.84 | 4.95 | 4.79 | 4.58 |
| COc1ccc2c(c1)nc(/C=C1\SC(=S)N(CC(=O)O)C1=O)n2Cc1ccccc1F | inactive | inactive |  | Active | 4.94 | 5.47 | 4.61 | 4.77 | 4.65 | 4.74 |

Continued, in another order:

| inhibition (Homo sapiens [1]) | inhibition [2] | inhibition (Homo sapiens [3]) | inhibition (Homo sapiens [4]) | Compound | pIC50 (Raji) | pIC50 (HL-60) | pIC50 (PC-3) | pIC50 (MDA-MB-231) | pIC50 (HeLa) | pIC50 (A549) |
| --- | --- | --- | --- | --- | --- | --- | --- | --- | --- | --- |
| Active | inactive |  |  | O=C(O)CN1C(=O)/C(=C/c2nc3ccccc3n2Cc2ccc(Cl)cc2)SC1=S | 4.94 | 5.58 | 5.01 | 5.25 | 5.06 | 4.76 |
| Active | inactive | Active |  | O=C(O)CN1C(=O)/C(=C/c2nc3ccccc3n2CC(=O)c2ccc(F)cc2)SC1=S | 5.08 | 5.40 | 5.01 | 5.20 | 4.83 | 4.89 |
| Active | inactive |  | Active | COc1ccc2nc(/C=C3\SC(=S)N(CC(=O)O)C3=O)n(Cc3ccc(C)cc3)c2c1 | 4.97 | 5.72 | 4.79 | 5.42 | 5.19 | 4.63 |
| Active | inactive |  |  | Cc1ccc(Cn2c(/C=C3\SC(=S)NC3=O)nc3ccccc32)cc1 | 5.35 | 5.58 | 5.01 | 5.19 | 4.60 | 5.27 |
| Active | inactive |  |  | O=C(O)CN1C(=O)/C(=C/c2nc3ccccc3n2Cc2ccc(F)cc2)SC1=S | 5.75 | 5.85 | 5.31 | 5.58 | 4.86 | 5.45 |
| inactive | inactive |  |  | O=C(O)CN1C(=O)/C(=C/c2nc3ccccc3n2Cc2cccc(F)c2)SC1=S | 4.88 | 5.14 | 4.45 | 4.65 | < 4.30 | 4.64 |
| Active | inactive | Active |  | O=C(O)CN1C(=O)/C(=C/c2nc3ccccc3n2CC(=O)c2ccc(Cl)cc2)SC1=S | 5.50 | 5.61 | 5.19 | 5.95 | 4.56 | 5.01 |
| inactive | inactive |  |  | O=C(O)CCN1C(=O)/C(=C/c2nc3ccccc3n2Cc2ccccc2F)SC1=S | 4.95 | 5.24 | 4.54 | 5.02 | 4.58 | 4.73 |
| Active | inactive |  | Active | O=C(O)CN1C(=O)/C(=C/c2nc3ccccc3n2Cc2ccccc2)SC1=S | 5.41 | 6.02 | 4.97 | 5.74 | 4.64 | 5.06 |
| inactive | inactive |  | Active | O=C(O)CN1C(=O)/C(=C/c2nc3ccccc3n2Cc2ccc(Br)cc2F)SC1=S | 4.94 | 5.19 | 4.68 | 4.55 | < 4.30 | 4.56 |
